According to ChEMBL document CHEMBL1926667, “The synthesis of 2-nitroaryl-1,2,3,4-tetrahydroisoquinolines, nitro-substituted 5,6-dihydrobenzimidazo[2,1-a]isoquinoline N-oxides and related heterocycles as potential bioreducible substrates for the enzymes NAD(P)H: quinone oxidoreductase 1 and E. coli nitroreductase” (Bioorg Med Chem Lett, 2011):

Assays:
[1] = target: NAD(P)H dehydrogenase [quinone] 1 (Homo sapiens) (UniProt P15559); assay: Activation of human NQO1 assessed as specific activity per mg of protein at 100 uM by measuring decrease in substrate concentration by HPLC analysis
Chain of NAD(P)H dehydrogenase [quinone] 1 (Homo sapiens) (P15559 whole entry): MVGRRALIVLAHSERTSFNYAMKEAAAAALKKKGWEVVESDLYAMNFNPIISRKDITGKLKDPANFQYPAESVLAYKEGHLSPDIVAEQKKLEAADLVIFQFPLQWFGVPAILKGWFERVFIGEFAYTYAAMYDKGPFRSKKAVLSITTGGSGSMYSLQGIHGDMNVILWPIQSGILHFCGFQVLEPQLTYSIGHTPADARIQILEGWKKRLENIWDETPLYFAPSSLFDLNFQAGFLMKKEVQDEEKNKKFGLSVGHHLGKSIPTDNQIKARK
How it was run: (§1)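 Reduction by human NQO1 or E. coli NR followed by the disappearance of substrate over time; specific activity is the rate of substrate reduction at 37 °C. Relative activity is the specific activity compared with CB-1954.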

[2] = tested on: Escherichia coli; assay: Activation of Escherichia coli nitroreductase assessed as specific activity per mg of protein at 100 uM by measuring decrease in substrate concentration by HPLC analysis; how it was run: as §1
[3] = tested on: Escherichia coli; assay: Activation of Escherichia coli nitroreductase assessed as decrease in substrate concentration at 100 uM by HPLC analysis relative to CB-1954; how it was run: as §1
[4] = target: NAD(P)H dehydrogenase [quinone] 1 (Homo sapiens) (UniProt P15559); assay: Activation of human NQO1 assessed as decrease in substrate concentration at 100 uM by HPLC analysis relative to CB-1954; how it was run: as §1
[5] = tested on: Escherichia coli; assay: Activation of Escherichia coli nitroreductase assessed as specific activity per mg of protein at 100 uM by measuring decrease in NADH concentration
How it was run: (§2)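 Human NQO1 or E. coli NR reduction followed by the fall in NADH concentration over time; specific activity is the rate of reduction per enzyme at 37 °C. Relative values are the specific activity compared with CB-1954.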

[6] = tested on: Escherichia coli; assay: Activation of Escherichia coli nitroreductase assessed as decrease in NADH concentration at 100 uM relative to CB-1954; how it was run: as §2
[7] = target: NAD(P)H dehydrogenase [quinone] 1 (Homo sapiens) (UniProt P15559); assay: Activation of human NQO1 assessed as specific activity per mg of protein at 50 uM by measuring decrease in substrate concentration by HPLC analysis
How it was run: (§3)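 Used for poorly soluble substrates: 50 µM compound in buffer (10 mM phosphate, pH 7) with 10% DMSO, incubated with human NQO1 or E. coli NR at 37 °C. Substrate disappearance was monitored over time. Rates assume a 50 µM starting concentration and no DMSO effect on the enzyme. Relative activity is compared with CB-1954.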

[8] = Solubility of the compound at 100 uM in sodium phosphate buffer with 10% DMSO and 500 uM NADH at pH 7; assay type: physicochemical; settings: pH 7, 100 µM
[9] = target: NAD(P)H dehydrogenase [quinone] 1 (Homo sapiens) (UniProt P15559); assay: Activation of human NQO1 assessed as specific activity per mg of protein at 50 uM by measuring decrease in substrate concentration by HPLC analysis relative to CB-1954; how it was run: as §3
[10] = tested on: Escherichia coli; assay: Activation of Escherichia coli nitroreductase assessed as specific activity per mg of protein at 50 uM by measuring decrease in substrate concentration by HPLC analysis; how it was run: as §3
[11] = tested on: Escherichia coli; assay: Activation of Escherichia coli nitroreductase assessed as specific activity per mg of protein at 50 uM by measuring decrease in substrate concentration by HPLC analysis relative to CB-1954; how it was run: as §3
[12] = Solubility of the compound in 10 mM phosphate buffer with 10% DMSO at pH 7; assay type: physicochemical

With `NC(=O)c1cc2c(cc1[N+](=O)[O-])[n+]([O-])c1n2CCc2ccccc2-1` the Activity [1] was < 0.001 µmol/min, the Activity [2] was < 0.001 µmol/min and the fold change (FC) [3] was < 0.001. For the same compound, the fold change (FC) [4] was < 0.16.

Work on `O=[N+]([O-])c1cnc(N2CCc3ccccc3C2)c([N+](=O)[O-])c1` yielded an Activity [1] of 0.013 µmol/min, an Activity [2] of 1.49 µmol/min and a fold change (FC) [3] of 0.8. It also gave a fold change (FC) [4] of 2.1.

With `O=[N+]([O-])c1cc(C(F)(F)F)c2c(c1)[n+]([O-])c1n2CCc2c-1cccc2[N+](=O)[O-]` the Activity [1] was < 0.001 µmol/min, the Activity [2] was < 0.001 µmol/min and the fold change (FC) [3] was < 0.001. The fold change (FC) [4] was < 0.16.

Work on `NC(=O)c1cc([N+](=O)[O-])cc([N+](=O)[O-])c1N1CCc2ccccc2C1` yielded an Activity [1] of 0.053 µmol/min, an Activity [5] of 2.82 µmol/min and a fold change (FC) [6] of 1.5. The fold change (FC) [4] was 8.6.

In the case of `O=[N+]([O-])c1ccc2c(c1)-c1n(c3ccc([N+](=O)[O-])cc3[n+]1[O-])CC2`, the Activity [1] is reported as < 0.001 µmol/min, the Activity [5] is reported as 1.3 µmol/min and the fold change (FC) [6] is reported as 0.6. The fold change (FC) [4] was < 0.16.

`O=[N+]([O-])c1cnc2c(c1)[n+]([O-])c1n2CCc2ccccc2-1` gave an Activity [1] of 0.17 µmol/min, an Activity [2] of 54 µmol/min and a fold change (FC) [3] of 29. It also gave a fold change (FC) [4] of 27.4.

With `O=[N+]([O-])c1ccc2c(c1)[n+]([O-])c1n2CCc2c-1cccc2[N+](=O)[O-]` the Activity [1] was < 0.001 µmol/min, the Activity [5] was 1.51 µmol/min and the fold change (FC) [6] was 0.8. The fold change (FC) [4] was < 0.16.

For `NC(=O)c1cc([N+](=O)[O-])cc2c1n1c([n+]2[O-])-c2ccccc2CC1`, the Activity [1] was < 0.001 µmol/min, the Activity [5] was 1.62 µmol/min and the fold change (FC) [6] was 0.9. The fold change (FC) [4] was < 0.16.

With `NC(=O)c1cc(N2CCc3ccccc3C2)c([N+](=O)[O-])cc1[N+](=O)[O-]` the Activity [1] was 0.042 µmol/min, the Activity [2] was 4.4 µmol/min and the fold change (FC) [3] was 2.4. It also gave a fold change (FC) [4] of 6.8.

In the case of `O=[N+]([O-])c1ccc2c(c1)CN(c1c([N+](=O)[O-])cc([N+](=O)[O-])cc1C(F)(F)F)CC2`, the Activity [7] is reported as 0.076 µmol/min, the solubility [8] is reported as “Insoluble” and the fold change (FC) [9] is reported as 12.3. It also gave an Activity [10] of 2.39 µmol/min and a fold change (FC) [11] of 1.3.

For `NC(=O)c1cc(N2CC2)c([N+](=O)[O-])cc1[N+](=O)[O-]`, the Activity (10'-3umol/min) [1] was 6.2 and the Activity [2] was 1.86 µmol/min.

With `NC(=O)c1cc([N+](=O)[O-])c(N2CCc3ccccc3C2)c([N+](=O)[O-])c1` the Activity [1] was < 0.001 µmol/min, the Activity [2] was < 0.001 µmol/min and the fold change (FC) [3] was < 0.001. The fold change (FC) [4] was < 0.16.

`O=C(O)c1cc([N+](=O)[O-])cc([N+](=O)[O-])c1N1CCc2ccccc2C1` gave an Activity [1] of 0.011 µmol/min, an Activity [2] of 4.22 µmol/min and a fold change (FC) [3] of 2.3. The fold change (FC) [4] was 1.8.

For `NC(=O)c1cc2c(cc1[N+](=O)[O-])[n+]([O-])c1n2CCc2c-1cccc2[N+](=O)[O-]`, the Activity [1] was < 0.001 µmol/min, the Activity [2] was < 0.001 µmol/min and the fold change (FC) [3] was < 0.001. The fold change (FC) [4] was < 0.16.

For `O=[N+]([O-])c1cc([N+](=O)[O-])c(N2CCc3c(cccc3[N+](=O)[O-])C2)c(C(F)(F)F)c1`, the solubility [12] was “Insoluble”.

In the case of `O=[N+]([O-])c1cc([N+](=O)[O-])c(N2CCc3ccccc3C2)c(C(F)(F)F)c1`, the Activity [1] is reported as 0.11 µmol/min, the Activity [2] is reported as 41.5 µmol/min and the fold change (FC) [3] is reported as 22.3. The fold change (FC) [4] was 17.7.

For `O=[N+]([O-])c1ccc(N2CCc3ccccc3C2)c([N+](=O)[O-])c1`, the Activity [1] was < 0.001 µmol/min, the Activity [2] was 0.44 µmol/min and the fold change (FC) [3] was 0.2. The fold change (FC) [4] was < 0.16.

For `O=C(O)c1cc([N+](=O)[O-])c(N2CCc3ccccc3C2)c([N+](=O)[O-])c1`, the Activity [1] was < 0.001 µmol/min, the Activity [2] was 0.02 µmol/min and the fold change (FC) [3] was 0.01. For the same compound, the fold change (FC) [4] was < 0.16.

`O=[N+]([O-])c1ccc2c(c1)[n+]([O-])c1n2CCc2ccccc2-1` gave an Activity [1] of 0.016 µmol/min, an Activity [2] of 0.5 µmol/min and a fold change (FC) [3] of 0.3. The fold change (FC) [4] was 2.6.
